From ChEMBL document CHEMBL1132939, “Design and synthesis of trans-N-[4-[2-(6-cyano-1,2,3, 4-tetrahydroisoquinolin-2-yl)ethyl]cyclohexyl]-4-quinolinecarboxamide (SB-277011): A potent and selective dopamine D(3) receptor antagonist with high oral bioavailability and CNS penetration in the rat” (J Med Chem, 2000)
pIC50, pKi: −log10 of the molar value.

Assays:
D(3) dopamine receptor = D(3) dopamine receptor (Homo sapiens, UniProt P35462); assay: Binding affinity for human Dopamine receptor D3 expressed in CHO cells; assay type: cell-based
D(3) dopamine receptor, sequence (P35462 whole entry): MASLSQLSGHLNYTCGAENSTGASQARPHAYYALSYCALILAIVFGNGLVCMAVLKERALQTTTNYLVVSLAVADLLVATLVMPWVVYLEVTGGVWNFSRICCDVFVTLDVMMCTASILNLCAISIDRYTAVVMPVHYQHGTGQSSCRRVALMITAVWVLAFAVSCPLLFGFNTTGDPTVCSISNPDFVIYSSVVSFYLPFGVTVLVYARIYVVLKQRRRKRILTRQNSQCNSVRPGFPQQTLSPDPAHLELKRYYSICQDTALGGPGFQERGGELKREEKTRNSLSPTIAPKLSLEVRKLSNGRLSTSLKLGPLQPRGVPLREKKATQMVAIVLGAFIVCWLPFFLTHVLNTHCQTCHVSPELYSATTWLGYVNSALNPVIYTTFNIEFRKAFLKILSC

D(2) dopamine receptor = D(2) dopamine receptor (Homo sapiens, UniProt P14416); assay: Binding affinity for human Dopamine receptor D2 expressed in CHO cells; assay type: cell-based
D(2) dopamine receptor, sequence (P14416 whole entry): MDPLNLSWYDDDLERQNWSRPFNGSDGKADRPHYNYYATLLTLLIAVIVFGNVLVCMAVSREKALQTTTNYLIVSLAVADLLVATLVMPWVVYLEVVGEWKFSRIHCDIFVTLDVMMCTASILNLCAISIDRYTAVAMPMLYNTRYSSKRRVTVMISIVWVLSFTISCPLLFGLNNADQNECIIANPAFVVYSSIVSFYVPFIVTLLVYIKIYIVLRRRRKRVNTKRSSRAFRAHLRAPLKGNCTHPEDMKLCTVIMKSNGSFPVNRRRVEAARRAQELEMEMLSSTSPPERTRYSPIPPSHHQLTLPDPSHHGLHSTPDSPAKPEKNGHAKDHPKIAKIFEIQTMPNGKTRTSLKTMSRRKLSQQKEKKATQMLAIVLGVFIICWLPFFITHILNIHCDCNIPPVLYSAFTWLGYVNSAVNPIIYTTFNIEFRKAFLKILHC

[1] = molecular target: 5-hydroxytryptamine receptor 1D (Homo sapiens, UniProt P28221); assay: Binding activity against human 5-hydroxytryptamine 1D receptor
5-hydroxytryptamine receptor 1D, sequence (P28221 whole entry): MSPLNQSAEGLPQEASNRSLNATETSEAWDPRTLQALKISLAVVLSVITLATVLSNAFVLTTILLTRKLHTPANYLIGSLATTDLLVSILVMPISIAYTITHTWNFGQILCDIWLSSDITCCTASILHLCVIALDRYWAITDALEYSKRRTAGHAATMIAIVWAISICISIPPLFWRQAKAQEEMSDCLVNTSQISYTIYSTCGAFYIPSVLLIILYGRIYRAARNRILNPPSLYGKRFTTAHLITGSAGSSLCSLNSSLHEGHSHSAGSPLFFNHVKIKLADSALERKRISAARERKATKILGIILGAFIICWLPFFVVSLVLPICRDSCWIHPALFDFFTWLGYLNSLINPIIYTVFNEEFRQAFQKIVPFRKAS

[2] = Compound was evaluated for Blood clearance in rat; details: whole blood
[3] = Oral bioavailability in rat; details: in vivo
[4] = molecular target: 5-hydroxytryptamine receptor 1B (Homo sapiens, UniProt P28222); assay: Binding activity against human 5-hydroxytryptamine 1B receptor
5-hydroxytryptamine receptor 1B, sequence (P28222 whole entry): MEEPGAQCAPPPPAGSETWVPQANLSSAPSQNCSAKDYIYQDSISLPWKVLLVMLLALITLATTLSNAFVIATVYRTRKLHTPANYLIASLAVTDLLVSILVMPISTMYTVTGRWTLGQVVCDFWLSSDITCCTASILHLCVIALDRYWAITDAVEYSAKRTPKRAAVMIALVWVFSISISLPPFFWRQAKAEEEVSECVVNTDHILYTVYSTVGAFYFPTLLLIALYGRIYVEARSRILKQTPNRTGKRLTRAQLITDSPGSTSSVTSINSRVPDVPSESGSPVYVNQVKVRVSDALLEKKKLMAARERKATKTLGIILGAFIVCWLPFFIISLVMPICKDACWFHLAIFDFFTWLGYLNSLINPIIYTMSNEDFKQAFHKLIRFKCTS
How it was run: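 Radioligand competition binding to human receptor, run by a procedure described in an earlier paper. Binding curves were fitted with an iterative four-parameter logistic model to give IC50, which was then converted to pKi.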

Cytochrome P450 2D6 = Cytochrome P450 2D6 (Homo sapiens, UniProt P10635); assay: Inhibition of cytochrome P450 2D6; assay type: ADME
Cytochrome P450 2D6, sequence (P10635 whole entry): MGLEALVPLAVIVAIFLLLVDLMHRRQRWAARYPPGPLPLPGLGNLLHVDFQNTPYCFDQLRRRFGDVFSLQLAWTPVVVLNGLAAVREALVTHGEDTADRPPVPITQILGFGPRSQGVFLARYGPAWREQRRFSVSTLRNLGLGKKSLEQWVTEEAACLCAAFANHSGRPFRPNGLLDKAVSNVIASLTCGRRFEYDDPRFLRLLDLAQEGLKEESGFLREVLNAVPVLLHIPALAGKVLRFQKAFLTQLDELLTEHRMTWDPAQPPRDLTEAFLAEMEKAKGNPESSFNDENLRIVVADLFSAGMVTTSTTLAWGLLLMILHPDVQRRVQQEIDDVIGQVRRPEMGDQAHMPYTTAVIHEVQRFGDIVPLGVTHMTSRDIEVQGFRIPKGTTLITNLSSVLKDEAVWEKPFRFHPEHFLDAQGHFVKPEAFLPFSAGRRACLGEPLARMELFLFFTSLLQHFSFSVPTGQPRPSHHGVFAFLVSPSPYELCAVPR

[5] = Compound was evaluated for its Half life in rat; details: in vivo

Structure (SMILES)	pKi (D(3) dopamine receptor)	pKi (D(2) dopamine receptor)	pKi [1]	clearance [2]	bioavailability [3]	pKi [4]	pIC50 (Cytochrome P450 2D6)	half-life [5]	Inhibition (Cytochrome P450 2D6)
N#Cc1ccc2c(c1)CN(CC[C@H]1CC[C@H](NC(=O)/C=C/c3c[nH]c4ccccc34)CC1)CC2	8.50	6.90							
Cl.N#Cc1ccc2c(c1)CN(CC[C@H]1CC[C@H](NC(=O)c3cc4ccccc4[nH]3)CC1)CC2			7.00	6 mL/min/kg	43%	6.20	6.10	378 min	
N#Cc1ccc2c(c1)CCN(CC[C@H]1CC[C@H](NC(=O)c3ccc4ccccc4c3)CC1)C2	8.00	5.80	7.00			< 5.00			
N#Cc1ccc2c(c1)CCN(CC[C@H]1CC[C@H](NC(=O)c3cccc4ccccc34)CC1)C2	8.10	6.40							
CS(=O)(=O)c1cccc(/C=C/C(=O)N[C@H]2CC[C@H](CCN3CCc4cc(C#N)ccc4C3)CC2)c1.Cl	8.30	6.50	5.40		45%	5.20			
N#Cc1ccc2c(c1)CCN(CC[C@H]1CC[C@H](NC(=O)/C=C/c3ccc(F)cc3)CC1)C2	8.50	6.70	6.20			< 5.00			

Further lines, results first:

pKi (D(3) dopamine receptor)	pKi (D(2) dopamine receptor)	pKi [1]	clearance [2]	bioavailability [3]	pKi [4]	pIC50 (Cytochrome P450 2D6)	half-life [5]	Inhibition (Cytochrome P450 2D6)	Structure (SMILES)
7.80	6.10							17%	Cl.N#Cc1ccc2c(c1)CCN(CC[C@H]1CC[C@H](NC(=O)c3cc4ccccc4[nH]3)CC1)C2
8.90	6.80	7.00			6.80				N#Cc1ccc2c(c1)CN(CC[C@H]1CC[C@H](NC(=O)/C=C/c3ccccc3)CC1)CC2
8.50	6.70	6.50			6.00				N#Cc1ccc2c(c1)CCN(CC[C@H]1CC[C@H](NC(=O)/C=C/c3ccccc3)CC1)C2
		7.20			7.00				O=C(/C=C/c1c[nH]c2ccccc12)NCCCCN1CCc2ccc(OS(=O)(=O)C(F)(F)F)cc2C1
7.90	6.10	6.60			6.80				N#Cc1ccc2c(c1)CN(CCCCNC(=O)/C=C/c1c[nH]c3ccccc13)CC2
